Holding throughout (format): nucleic-acid assay
For assay [1], the system named is Quadruplex DNA. In words: Binding affinity to 6-FAM labeled human proto-oncogene sequence FMycT G-quadruplex DNA assessed as change in melting temperature at 1 uM in presence of K+ buffer (1 mM KCl, 99 mM LiCl, 10 mM Li cacodylate) by FRET assay. The gist of the method:
(§1)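 FRET melting in duplicate. Dual-labelled oligo (6-FAM/TAMRA) at 0.2 μM with ligand at 1 μM, in 10 mM Li cacodylate pH 7.2. Buffer was 10 mM KCl + 90 mM LiCl for F21T and 1 mM KCl + 99 mM LiCl for FMycT. Sample annealed 90 °C 5 min, cooled to 4 °C overnight. Equilibrated 5 min at 25 °C, then ramped 0.5 °C/min to 95 °C. FAM read 492/516 nm, normalized; Tm taken at the fitted inflection point.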

For assay [2], the system named is dsDNA. In words: Binding affinity to duplex 26 DNA (unknown origin) assessed as change in melting temperature at 1 uM by FRET.
Assay [3] concerns Quadruplex DNA. In words: Binding affinity to 6-FAM labeled human telomeric F21T G-quadruplex DNA assessed as change in melting temperature at 1 uM in K+ rich buffer (10 mM KCl, 90 mM LiCl, 10 mM Li cacodylate) by FRET assay. A digest of the protocol:
as §1

Several values for one entry are separate records, joined by “and”; a condition that tells them apart may be missing. Equal values may be shown once. Activity calls are given as the source filed them. No cut-off for these calls is given here.

In general, ΔTm refers to the shift of the melting midpoint relative to a reference. For `c1ccc(-c2cnc(-c3cccc(-c4ncc(-c5ccccn5)o4)n3)o2)nc1`, the ΔTm in assay [1] is 1.8 to 2.9 °C; in assay [3], 5.3 °C. Also, the outcome in assay [2] was inactive.

As for `CN(C)CCOc1cc(-c2ncc(-c3ccccn3)o2)nc(-c2ncc(-c3ccccn3)o2)c1`, the ΔTm was 1.8 to 2.9 °C in assay [1]; 11.6 °C and 11 °C in assay [3]. In addition, in assay [2], the result was inactive.

Take `c1cc(-c2cnc(-c3cccc(-c4cnco4)n3)o2)nc(-c2cnc(-c3cccc(-c4cnco4)n3)o2)c1`: the figures for the ΔTm in assay [1] and in assay [3] were 2.5 to 4.3 °C and 5 to 7 °C, respectively. In addition, the outcome in assay [2] was inactive.

With `CN(C)CCOc1cc(-c2cnc(-c3cccc(-c4cnco4)n3)o2)nc(-c2cnc(-c3cccc(-c4cnco4)n3)o2)c1`, the values for the thermal shift (ΔTm) in assay [1] and in assay [3] were 2.5 to 4.3 °C and 5 to 7 °C, respectively. Moreover, in assay [2], the result was inactive.

Take `c1cc(-c2cnco2)nc(-c2ncc(-c3cc(OCCN4CCCCC4)cc(-c4cnc(-c5cccc(-c6cnco6)n5)o4)n3)o2)c1`: the ΔTm in assay [1] fell in the range of 2.5 to 4.3 °C; in assay [3] it was 5 to 7 °C. In addition, the result in assay [2] was inactive.

For the compound `c1ccc(-c2ncc(-c3cccc(-c4cnc(-c5ccccn5)o4)n3)o2)nc1`, in assay [2], the outcome was inactive.

The values are drawn from ChEMBL document CHEMBL4257586, “Polyheteroaryl Oxazole/Pyridine-Based Compounds Selected in Vitro as G-Quadruplex Ligands Inhibit Rock Kinase and Exhibit Antiproliferative Activity” (J Med Chem, 2018).
